{"source": "ChEMBL document CHEMBL3351530", "about": "“Analysis of subpocket selectivity and identification of potent selective inhibitors for matriptase and matriptase-2” (J Med Chem, 2014)", "key": {"[1]": {"biological_target": "T1, Suppressor of tumorigenicity 14 protein (Homo sapiens, UniProt Q9Y5Y6)", "T1 sequence (Q9Y5Y6 whole entry)": "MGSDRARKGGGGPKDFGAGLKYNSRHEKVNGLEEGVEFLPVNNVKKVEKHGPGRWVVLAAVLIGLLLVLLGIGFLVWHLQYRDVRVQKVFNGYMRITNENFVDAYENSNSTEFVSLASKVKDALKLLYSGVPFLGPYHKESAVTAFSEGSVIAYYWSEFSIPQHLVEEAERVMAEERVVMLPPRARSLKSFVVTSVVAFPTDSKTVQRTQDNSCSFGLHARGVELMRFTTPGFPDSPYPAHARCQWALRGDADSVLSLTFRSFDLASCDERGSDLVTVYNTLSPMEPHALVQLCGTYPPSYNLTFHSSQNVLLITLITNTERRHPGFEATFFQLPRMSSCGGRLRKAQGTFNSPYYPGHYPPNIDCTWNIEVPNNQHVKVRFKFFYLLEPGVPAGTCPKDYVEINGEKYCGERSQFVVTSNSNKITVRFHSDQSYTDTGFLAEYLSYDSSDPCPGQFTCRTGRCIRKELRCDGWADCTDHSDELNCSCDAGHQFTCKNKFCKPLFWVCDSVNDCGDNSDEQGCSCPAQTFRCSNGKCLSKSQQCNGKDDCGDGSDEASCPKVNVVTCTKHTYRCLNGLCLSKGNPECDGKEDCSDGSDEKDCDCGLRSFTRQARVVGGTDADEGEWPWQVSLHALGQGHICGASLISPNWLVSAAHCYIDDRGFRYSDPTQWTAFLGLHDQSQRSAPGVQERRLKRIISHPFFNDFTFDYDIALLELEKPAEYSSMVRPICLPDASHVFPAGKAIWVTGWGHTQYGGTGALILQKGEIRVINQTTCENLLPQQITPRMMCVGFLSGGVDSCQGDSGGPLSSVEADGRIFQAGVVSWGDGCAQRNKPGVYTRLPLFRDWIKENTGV", "assay": "Inhibition of human recombinant matriptase using Boc-Gln-Ala-Arg-AMC as substrate by microplate reader analysis", "procedure,_shortened": "(§1)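 Recombinant human matriptase (aa 596−[…]) or matriptase-2 (aa 78−811), active-site titrated with MUGB; 1 nM enzyme at room temperature in 50 mM Tris-HCl, 15 mM NaCl, pH 7.4. AMC release read at 360/441 nm. If inhibition occurred at I/E = 10, Ki came from a Morrison fit; otherwise from substrate-velocity curves fitted to the best reversible model. At least 3 runs in duplicate, mean ± SD.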"}, "[2]": {"species_on_record": "Homo sapiens", "assay": "Selectivity ratio of Ki for human recombinant matriptase-2 to Ki for human recombinant matriptase"}, "[3]": {"biological_target": "T2, Transmembrane protease serine 6 (Homo sapiens, UniProt Q8IU80)", "T2 sequence (Q8IU80 whole entry)": "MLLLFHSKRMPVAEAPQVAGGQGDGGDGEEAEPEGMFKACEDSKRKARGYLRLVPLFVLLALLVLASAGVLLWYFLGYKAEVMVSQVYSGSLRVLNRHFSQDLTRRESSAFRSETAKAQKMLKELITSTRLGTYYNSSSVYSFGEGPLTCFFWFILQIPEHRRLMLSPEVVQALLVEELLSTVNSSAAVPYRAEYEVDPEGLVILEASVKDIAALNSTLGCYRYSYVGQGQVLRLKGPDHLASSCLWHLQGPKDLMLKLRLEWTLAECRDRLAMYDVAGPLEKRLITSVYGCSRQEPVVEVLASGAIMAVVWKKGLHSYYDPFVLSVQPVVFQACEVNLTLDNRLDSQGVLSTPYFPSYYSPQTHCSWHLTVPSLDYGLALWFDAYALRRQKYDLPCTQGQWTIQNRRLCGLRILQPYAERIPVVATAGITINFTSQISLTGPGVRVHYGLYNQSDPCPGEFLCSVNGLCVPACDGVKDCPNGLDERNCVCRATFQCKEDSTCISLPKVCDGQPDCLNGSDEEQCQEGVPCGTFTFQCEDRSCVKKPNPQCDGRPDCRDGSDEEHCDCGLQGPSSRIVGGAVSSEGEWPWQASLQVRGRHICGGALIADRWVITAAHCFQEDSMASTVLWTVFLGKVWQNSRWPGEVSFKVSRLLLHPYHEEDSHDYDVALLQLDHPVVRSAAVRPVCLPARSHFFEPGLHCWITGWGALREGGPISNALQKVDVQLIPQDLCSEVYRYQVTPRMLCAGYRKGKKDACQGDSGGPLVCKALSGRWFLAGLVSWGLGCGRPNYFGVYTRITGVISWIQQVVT", "assay": "Inhibition of human recombinant matriptase-2 using Boc-Gln-Ala-Arg-AMC as substrate by microplate reader analysis", "procedure,_shortened": "as §1"}, "[4]": {"species_on_record": "Homo sapiens", "assay": "Selectivity ratio of Ki for human recombinant matriptase to Ki for human recombinant matriptase-2"}}}
{"compound": "CC(C)C[C@H](N)C(=O)N[C@@H](CCC(N)=O)C(=O)N[C@@H](C)C(=O)N[C@@H](CCCNC(=N)N)C(=O)c1nc2ccccc2s1", "values": [{"measurement": "Ki", "setting": "[1]", "value": 0.15, "unit": "nM"}, {"measurement": "Ratio Ki", "setting": "[2]", "value": 90}, {"measurement": "Ki", "setting": "[3]", "value": 13.5, "unit": "nM"}]}
{"compound": "N=C(N)NCCC[C@H](NC(=O)[C@H](Cc1ccc(O)cc1)NC(=O)[C@H](CS)NC(=O)[C@@H](N)Cc1c[nH]c2ccccc12)C(=O)c1nc2ccccc2s1", "values": [{"measurement": "Ki", "setting": "[1]", "value": 7.98, "unit": "nM"}, {"measurement": "Ratio Ki", "setting": "[4]", "value": 8}, {"measurement": "Ratio Ki", "setting": "[2]", "value": 0.13}, {"measurement": "Ki", "setting": "[3]", "value": 1.03, "unit": "nM"}]}
{"compound": "CC(C)[C@H](NC(=O)[C@H](Cc1ccc(O)cc1)NC(=O)[C@@H](N)Cc1ccc(O)cc1)C(=O)N[C@@H](CCCNC(=N)N)C(=O)c1nc2ccccc2s1", "values": [{"measurement": "Ki", "setting": "[1]", "value": 31.5, "unit": "nM"}, {"measurement": "Ratio Ki", "setting": "[4]", "value": 13}, {"measurement": "Ratio Ki", "setting": "[2]", "value": 0.08}, {"measurement": "Ki", "setting": "[3]", "value": 2.56, "unit": "nM"}]}
{"compound": "N=C(N)NCCC[C@H](NC(=O)[C@@H]1CCCN1C(=O)[C@H](CC(N)=O)NC(=O)[C@@H](N)CCCNC(=N)N)C(=O)c1nc2ccccc2s1", "values": [{"measurement": "Ki", "setting": "[1]", "value": 0.91, "unit": "nM"}, {"measurement": "Ratio Ki", "setting": "[2]", "value": 49}, {"measurement": "Ki", "setting": "[3]", "value": 47.8, "unit": "nM"}]}
{"compound": "C[C@H](NC(=O)[C@H](Cc1ccc(O)cc1)NC(=O)[C@@H](N)CCCNC(=N)N)C(=O)N[C@@H](CCCNC(=N)N)C(=O)c1nc2ccccc2s1", "values": [{"measurement": "Ki", "setting": "[1]", "value": 0.14, "unit": "nM"}, {"measurement": "Ratio Ki", "setting": "[2]", "value": 45}, {"measurement": "Ki", "setting": "[3]", "value": 6.3, "unit": "nM"}]}
{"compound": "N=C(N)NCCC[C@H](NC(=O)[C@@H](N)Cc1c[nH]c2ccccc12)C(=O)N[C@@H](CCC(=O)O)C(=O)N[C@@H](CCCNC(=N)N)C(=O)c1nc2ccccc2s1", "values": [{"measurement": "Ki", "setting": "[1]", "value": 14.7, "unit": "nM"}, {"measurement": "Ratio Ki", "setting": "[2]", "value": 3}, {"measurement": "Ki", "setting": "[3]", "value": 46.8, "unit": "nM"}]}
{"compound": "C[C@H](NC(=O)[C@H](CC(N)=O)NC(=O)[C@@H](N)CCCCN)C(=O)N[C@@H](CCCNC(=N)N)C(=O)c1nc2ccccc2s1", "values": [{"measurement": "Ki", "setting": "[1]", "value": 0.45, "unit": "nM"}, {"measurement": "Ratio Ki", "setting": "[2]", "value": 62}, {"measurement": "Ki", "setting": "[3]", "value": 24.8, "unit": "nM"}]}
{"compound": "C[C@H](NC(=O)[C@H](CCCNC(=N)N)NC(=O)[C@@H](N)CCCNC(=N)N)C(=O)N[C@@H](CCCNC(=N)N)C(=O)c1nc2ccccc2s1", "values": [{"measurement": "Ki", "setting": "[1]", "value": 0.72, "unit": "nM"}, {"measurement": "Ratio Ki", "setting": "[2]", "value": 22}, {"measurement": "Ki", "setting": "[3]", "value": 15.4, "unit": "nM"}]}
{"compound": "CC(C)C[C@H](NC(=O)[C@@H](N)CCCNC(=N)N)C(=O)N[C@@H](CO)C(=O)N[C@@H](CCCNC(=N)N)C(=O)c1nc2ccccc2s1", "values": [{"measurement": "Ki", "setting": "[1]", "value": 1.4, "unit": "nM"}, {"measurement": "Ratio Ki", "setting": "[2]", "value": 1.79}, {"measurement": "Ki", "setting": "[3]", "value": 2.48, "unit": "nM"}]}
{"compound": "CC(C)C[C@H](N)C(=O)N[C@@H](Cc1c[nH]c2ccccc12)C(=O)N[C@@H](Cc1c[nH]c2ccccc12)C(=O)N[C@@H](CCCNC(=N)N)C(=O)c1nc2ccccc2s1", "values": [{"measurement": "Ki", "setting": "[1]", "value": 3.22, "unit": "nM"}, {"measurement": "Ratio Ki", "setting": "[4]", "value": 2}, {"measurement": "Ratio Ki", "setting": "[2]", "value": 0.63}, {"measurement": "Ki", "setting": "[3]", "value": 1.98, "unit": "nM"}]}
{"compound": "C[C@H](NC(=O)[C@H](CCC(N)=O)NC(=O)[C@@H](N)CO)C(=O)N[C@@H](CCCNC(=N)N)C(=O)c1nc2ccccc2s1", "values": [{"measurement": "Ki", "setting": "[1]", "value": 0.092, "unit": "nM"}, {"measurement": "Ratio Ki", "setting": "[2]", "value": 378}, {"measurement": "Ki", "setting": "[3]", "value": 34.8, "unit": "nM"}]}
{"compound": "N=C(N)NCCC[C@H](NC(=O)[C@H](Cc1ccccc1)NC(=O)[C@H](CCC(N)=O)NC(=O)[C@@H](N)CCCNC(=N)N)C(=O)c1nc2ccccc2s1", "values": [{"measurement": "Ki", "setting": "[1]", "value": 0.23, "unit": "nM"}, {"measurement": "Ratio Ki", "setting": "[2]", "value": 6}, {"measurement": "Ki", "setting": "[3]", "value": 1.4, "unit": "nM"}]}
{"compound": "N=C(N)NCCC[C@H](NC(=O)[C@@H]1CCCN1C(=O)[C@H](CCC(N)=O)NC(=O)[C@@H](N)CCCNC(=N)N)C(=O)c1nc2ccccc2s1", "values": [{"measurement": "Ki", "setting": "[1]", "value": 0.061, "unit": "nM"}, {"measurement": "Ratio Ki", "setting": "[2]", "value": 128}, {"measurement": "Ki", "setting": "[3]", "value": 7.8, "unit": "nM"}]}
{"compound": "C[C@H](NC(=O)[C@H](CCCCN)NC(=O)[C@@H](N)Cc1ccc(O)cc1)C(=O)N[C@@H](CCCNC(=N)N)C(=O)c1nc2ccccc2s1", "values": [{"measurement": "Ki", "setting": "[1]", "value": 0.89, "unit": "nM"}, {"measurement": "Ratio Ki", "setting": "[2]", "value": 23}, {"measurement": "Ki", "setting": "[3]", "value": 20.8, "unit": "nM"}]}
{"compound": "N=C(N)NCCC[C@H](NC(=O)[C@H](Cc1ccc(O)cc1)NC(=O)[C@H](CCC(N)=O)NC(=O)[C@@H](N)CCCNC(=N)N)C(=O)c1nc2ccccc2s1", "values": [{"measurement": "Ki", "setting": "[1]", "value": 0.18, "unit": "nM"}, {"measurement": "Ratio Ki", "setting": "[2]", "value": 4}, {"measurement": "Ki", "setting": "[3]", "value": 0.74, "unit": "nM"}]}
